The text below walks through data of ChEMBL document CHEMBL3351352, “Discovery of a novel series of potent MK2 non-ATP competitive inhibitors using 1,2-substituted azoles as cis-amide isosteres” (Bioorg Med Chem Lett, 2014).

The source made the active and inactive calls. The rule behind the calls is not given here. Bounds are passed on as bounds.

Data set [1] can be described thus: Protein binding in human plasma. Format: ADME, cell-free. Conditions: read-out: PPB (converted).
Data set [2] is described as follows: Permeability in human Caco2 cells. Format: ADME, cell-based. To be noted: Caco-2, read-out: permeability. (In general: Caco-2 cells form a polarised layer with tight junctions and transporters.)
The next data set has as its system THP-1. In words: Inhibition of LPS-induced TNFalpha production in human THP1 cells pre-incubated for 30 mins before LPS challenge measured 3 hrs after LPS addition.
The target in data set [3] is Serine/threonine-protein kinase Chk1 (Homo sapiens, UniProt O14757). In words: Inhibition of CHK1 (unknown origin).
The target in data set [4] is T1, MAP kinase-activated protein kinase 2 (Homo sapiens, UniProt P49137). In words: Inhibition of MK2 (unknown origin) incubated for 30 mins by MK2 IMAP assay.
Target sequence in this assay (P49137 whole entry): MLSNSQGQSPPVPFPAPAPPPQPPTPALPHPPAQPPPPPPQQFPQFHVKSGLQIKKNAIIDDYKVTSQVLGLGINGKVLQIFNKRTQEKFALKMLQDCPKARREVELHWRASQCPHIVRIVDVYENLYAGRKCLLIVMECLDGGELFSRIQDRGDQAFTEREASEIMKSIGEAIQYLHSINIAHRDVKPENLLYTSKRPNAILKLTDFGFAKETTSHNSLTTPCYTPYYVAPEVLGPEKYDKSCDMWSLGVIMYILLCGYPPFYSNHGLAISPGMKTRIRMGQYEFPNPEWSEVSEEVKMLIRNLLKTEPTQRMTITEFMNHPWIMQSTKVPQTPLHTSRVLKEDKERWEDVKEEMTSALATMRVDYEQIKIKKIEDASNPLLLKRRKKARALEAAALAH
Data set [5] addresses Serine/threonine-protein kinase 3 (Homo sapiens, UniProt Q13188). In words: Inhibition of MST2 (unknown origin).
Data set [6] has as its target Tyrosine-protein kinase JAK2 (Homo sapiens, UniProt O60674). Briefly: Inhibition of JAK2 (unknown origin).
Data set [7] deals with Interleukin-1 receptor-associated kinase 4 (Homo sapiens, UniProt Q9NWZ3). Briefly: Inhibition of IRAK4 (unknown origin).
Data set [8] addresses Inhibitor of nuclear factor kappa-B kinase subunit beta (Homo sapiens, UniProt O14920). Briefly: Inhibition of IKKB (unknown origin).
For data set [9], the target named is Cyclin-dependent kinase 2 (Homo sapiens, UniProt P24941). Briefly: Inhibition of CDK2 (unknown origin).
The target in data set [10] is Tyrosine-protein kinase Lck (Homo sapiens, UniProt P06239). In words: Inhibition of LCK (unknown origin).
Data set [11] concerns the target Protein kinase C alpha type (Homo sapiens, UniProt P17252). In words: Inhibition of PKCA (unknown origin).
Data set [12] in a line: AUC (0 to 6 hrs) in Sprague-Dawley rat at 10 mg/kg, po. To be noted: plasma. Format: ADME, organism-based. Also on record: time < 6 hr, dose 10 mg/kg, route oral. A digest of the protocol:
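Sprague–Dawley rats were dosed orally with the compound in 20% HPBCD vehicle. AUC was calculated over 0 to 6 h.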

Data set [13] concerns the target Insulin-like growth factor 1 receptor (Homo sapiens, UniProt P08069). Briefly: Inhibition of IGF1R (unknown origin).
For data set [14], the target named is Ribosomal protein S6 kinase alpha-3 (Homo sapiens, UniProt P51812). In words: Inhibition of RSK2 (unknown origin).
The target of data set [15] is Serine/threonine-protein kinase Nek2 (Homo sapiens, UniProt P51955). Briefly: Inhibition of NEK2 (unknown origin).
In data set [16] the target is T1, MAP kinase-activated protein kinase 2. In words: Non-ATP competitive inhibition of MK2 (unknown origin) incubated for 30 mins in presence of 1 uM and 100 uM ATP by MK2 IMAP assay. In outline:
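Inhibitor, ATP and MK2 (final 50 pM) were preincubated 30 min. TAMRA-labelled peptide (final 100 nM) was added for 30 min; final DMSO was 1%. Progressive binding reagent stopped the reaction (30 min); read at ex 530/em 580 nm. Values are means of duplicates or triplicates.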
Target sequence in this assay (P49137 whole entry, looked up): as the sequence (P49137 whole entry) above

Data set [17] addresses Casein kinase I isoform delta (Homo sapiens, UniProt P48730). Briefly: Inhibition of CSNK1D (unknown origin).
Another data set concerns the target Ephrin type-B receptor 4 (Homo sapiens, UniProt P54760). Briefly: Inhibition of EPHB4 (unknown origin).
Data set [18] has as its target Serine/threonine-protein kinase PLK3 (Homo sapiens, UniProt Q9H4B4). In words: Inhibition of PLK3 (unknown origin).
Data set [19] deals with Glycogen synthase kinase-3 beta (Homo sapiens, UniProt P49841). In words: Inhibition of GSK3B (unknown origin).
In data set [20] the target is Hepatocyte growth factor receptor (Homo sapiens, UniProt P08581). In words: Inhibition of MET (unknown origin).
Data set [21] deals with Epidermal growth factor receptor (Homo sapiens, UniProt P00533). Briefly: Inhibition of EGFR (unknown origin).
For data set [22], the target named is Calcium/calmodulin-dependent protein kinase type IV (Homo sapiens, UniProt Q16566). Briefly: Inhibition of CAMK4 (unknown origin).
Data set [23] concerns the target Receptor-type tyrosine-protein kinase FLT3 (Homo sapiens, UniProt P36888). In words: Inhibition of FLT3 (unknown origin).
Data set [24] deals with Testis-specific serine/threonine-protein kinase 2 (Homo sapiens, UniProt Q96PF2). In words: Inhibition of TSSK2 (unknown origin).
The target in data set [25] is Rho-associated protein kinase 2 (Homo sapiens, UniProt O75116). Briefly: Inhibition of ROCK2 (unknown origin).
Data set [26] addresses T1, MAP kinase-activated protein kinase 2. In words: Inhibition of MK2 in human THP1 cells assessed as reduction in LPS-induced HSP27 Ser78 phosphorylation after 60 mins. Format: cell-based, THP-1.
Target sequence in this assay (P49137 whole entry): as above
The target of data set [27] is Mitogen-activated protein kinase 1 (Homo sapiens, UniProt P28482). In words: Inhibition of ERK2 (unknown origin).
Data set [28] deals with RAC-alpha serine/threonine-protein kinase (Homo sapiens, UniProt P31749). In words: Inhibition of AKT1 (unknown origin).
In data set [29] the target is Vascular endothelial growth factor receptor 2 (Homo sapiens, UniProt P35968). Briefly: Inhibition of KDR (unknown origin).

Sequence of Testis-specific serine/threonine-protein kinase 2 (Q96PF2 whole entry): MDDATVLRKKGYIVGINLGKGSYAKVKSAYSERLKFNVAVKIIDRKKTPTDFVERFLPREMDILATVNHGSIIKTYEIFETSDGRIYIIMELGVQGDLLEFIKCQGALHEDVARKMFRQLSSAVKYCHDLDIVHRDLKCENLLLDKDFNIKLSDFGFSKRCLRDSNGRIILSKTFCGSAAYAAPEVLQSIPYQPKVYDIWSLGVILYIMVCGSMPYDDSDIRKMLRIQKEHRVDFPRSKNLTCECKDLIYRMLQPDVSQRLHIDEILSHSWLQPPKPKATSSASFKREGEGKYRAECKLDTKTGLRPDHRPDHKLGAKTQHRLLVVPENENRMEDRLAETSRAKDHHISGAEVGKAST
Sequence of Epidermal growth factor receptor (P00533 whole entry): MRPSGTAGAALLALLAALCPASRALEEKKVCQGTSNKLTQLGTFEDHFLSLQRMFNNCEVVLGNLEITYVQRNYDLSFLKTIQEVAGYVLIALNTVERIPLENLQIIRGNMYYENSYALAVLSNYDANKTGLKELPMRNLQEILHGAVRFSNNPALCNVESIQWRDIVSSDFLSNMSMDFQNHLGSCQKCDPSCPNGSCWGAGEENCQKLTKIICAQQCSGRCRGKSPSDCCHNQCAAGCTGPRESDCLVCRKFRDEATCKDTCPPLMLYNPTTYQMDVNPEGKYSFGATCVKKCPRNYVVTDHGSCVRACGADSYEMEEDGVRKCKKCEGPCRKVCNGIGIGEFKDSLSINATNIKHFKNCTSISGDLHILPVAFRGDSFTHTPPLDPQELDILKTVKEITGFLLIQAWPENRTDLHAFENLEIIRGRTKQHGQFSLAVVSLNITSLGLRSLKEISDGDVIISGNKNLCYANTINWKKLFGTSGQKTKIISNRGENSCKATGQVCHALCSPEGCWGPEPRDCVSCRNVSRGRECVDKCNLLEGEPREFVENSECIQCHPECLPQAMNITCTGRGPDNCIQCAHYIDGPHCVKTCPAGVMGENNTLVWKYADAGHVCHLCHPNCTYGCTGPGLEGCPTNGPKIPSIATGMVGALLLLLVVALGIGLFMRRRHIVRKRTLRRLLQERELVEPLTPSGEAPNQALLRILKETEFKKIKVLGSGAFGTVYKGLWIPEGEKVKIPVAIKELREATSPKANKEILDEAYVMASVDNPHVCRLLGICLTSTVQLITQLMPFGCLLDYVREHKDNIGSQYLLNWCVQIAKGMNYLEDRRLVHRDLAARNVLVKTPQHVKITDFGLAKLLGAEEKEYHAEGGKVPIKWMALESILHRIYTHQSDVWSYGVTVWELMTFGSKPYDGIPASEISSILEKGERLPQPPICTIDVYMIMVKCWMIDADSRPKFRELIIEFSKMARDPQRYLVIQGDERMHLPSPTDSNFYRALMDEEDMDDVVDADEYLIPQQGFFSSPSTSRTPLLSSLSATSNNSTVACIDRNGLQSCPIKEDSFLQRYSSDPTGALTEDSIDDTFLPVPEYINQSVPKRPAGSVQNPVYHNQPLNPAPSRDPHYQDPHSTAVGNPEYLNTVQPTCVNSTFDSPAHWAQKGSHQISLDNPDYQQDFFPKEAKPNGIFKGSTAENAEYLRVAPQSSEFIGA
Sequence of Ephrin type-B receptor 4 (P54760 whole entry): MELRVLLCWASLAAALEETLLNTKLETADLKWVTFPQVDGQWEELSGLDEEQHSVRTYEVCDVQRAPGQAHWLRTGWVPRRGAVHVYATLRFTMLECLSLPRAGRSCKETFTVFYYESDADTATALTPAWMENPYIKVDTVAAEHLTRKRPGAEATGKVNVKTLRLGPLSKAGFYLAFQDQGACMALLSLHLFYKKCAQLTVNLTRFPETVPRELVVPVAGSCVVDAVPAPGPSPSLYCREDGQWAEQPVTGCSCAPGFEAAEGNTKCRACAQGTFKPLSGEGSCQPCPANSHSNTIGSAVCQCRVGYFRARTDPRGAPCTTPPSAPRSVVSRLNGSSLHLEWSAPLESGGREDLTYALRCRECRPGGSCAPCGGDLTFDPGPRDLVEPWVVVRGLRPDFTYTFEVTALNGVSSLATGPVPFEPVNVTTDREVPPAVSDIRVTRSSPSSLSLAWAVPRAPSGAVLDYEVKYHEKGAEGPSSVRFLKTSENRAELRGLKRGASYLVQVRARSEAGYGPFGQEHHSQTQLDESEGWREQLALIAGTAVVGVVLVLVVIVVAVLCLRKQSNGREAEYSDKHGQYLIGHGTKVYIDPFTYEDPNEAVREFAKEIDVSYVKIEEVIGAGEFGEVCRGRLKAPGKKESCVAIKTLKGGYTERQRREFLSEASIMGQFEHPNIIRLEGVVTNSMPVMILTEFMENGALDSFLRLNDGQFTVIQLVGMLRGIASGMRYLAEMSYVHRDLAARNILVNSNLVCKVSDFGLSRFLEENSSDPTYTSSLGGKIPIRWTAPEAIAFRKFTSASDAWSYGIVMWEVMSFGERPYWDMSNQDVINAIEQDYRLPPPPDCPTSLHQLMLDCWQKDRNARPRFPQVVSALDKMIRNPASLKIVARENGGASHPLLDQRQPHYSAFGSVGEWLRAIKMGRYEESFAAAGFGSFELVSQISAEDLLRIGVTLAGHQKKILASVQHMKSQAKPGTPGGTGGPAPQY
Sequence of Receptor-type tyrosine-protein kinase FLT3 (P36888 whole entry): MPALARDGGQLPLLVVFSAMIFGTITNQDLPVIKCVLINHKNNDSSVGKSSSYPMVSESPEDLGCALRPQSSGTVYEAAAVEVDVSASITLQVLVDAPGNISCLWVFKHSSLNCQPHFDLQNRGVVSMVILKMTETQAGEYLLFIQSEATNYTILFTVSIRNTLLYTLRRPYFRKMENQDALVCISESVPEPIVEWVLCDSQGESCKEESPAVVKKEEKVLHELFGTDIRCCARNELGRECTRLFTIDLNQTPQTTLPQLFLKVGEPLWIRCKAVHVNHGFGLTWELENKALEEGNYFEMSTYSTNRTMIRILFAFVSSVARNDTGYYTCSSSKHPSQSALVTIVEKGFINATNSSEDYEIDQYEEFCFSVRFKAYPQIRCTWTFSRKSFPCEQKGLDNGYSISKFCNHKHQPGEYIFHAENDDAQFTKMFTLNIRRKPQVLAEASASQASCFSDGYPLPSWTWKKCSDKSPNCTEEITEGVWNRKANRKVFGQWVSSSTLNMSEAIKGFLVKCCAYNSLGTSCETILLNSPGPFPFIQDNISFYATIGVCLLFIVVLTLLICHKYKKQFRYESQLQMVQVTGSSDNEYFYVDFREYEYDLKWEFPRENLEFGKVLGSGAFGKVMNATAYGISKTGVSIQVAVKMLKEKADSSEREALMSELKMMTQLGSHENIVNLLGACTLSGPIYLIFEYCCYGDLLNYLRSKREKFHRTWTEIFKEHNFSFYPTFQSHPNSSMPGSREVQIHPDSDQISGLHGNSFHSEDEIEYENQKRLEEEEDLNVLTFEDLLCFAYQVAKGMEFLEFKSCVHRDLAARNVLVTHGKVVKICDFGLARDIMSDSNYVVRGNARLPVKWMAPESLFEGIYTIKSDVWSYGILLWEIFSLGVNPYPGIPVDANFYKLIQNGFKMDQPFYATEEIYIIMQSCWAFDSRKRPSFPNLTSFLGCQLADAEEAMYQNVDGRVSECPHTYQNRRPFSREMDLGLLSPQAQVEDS
Sequence of Casein kinase I isoform delta (P48730 whole entry, canonical isoform): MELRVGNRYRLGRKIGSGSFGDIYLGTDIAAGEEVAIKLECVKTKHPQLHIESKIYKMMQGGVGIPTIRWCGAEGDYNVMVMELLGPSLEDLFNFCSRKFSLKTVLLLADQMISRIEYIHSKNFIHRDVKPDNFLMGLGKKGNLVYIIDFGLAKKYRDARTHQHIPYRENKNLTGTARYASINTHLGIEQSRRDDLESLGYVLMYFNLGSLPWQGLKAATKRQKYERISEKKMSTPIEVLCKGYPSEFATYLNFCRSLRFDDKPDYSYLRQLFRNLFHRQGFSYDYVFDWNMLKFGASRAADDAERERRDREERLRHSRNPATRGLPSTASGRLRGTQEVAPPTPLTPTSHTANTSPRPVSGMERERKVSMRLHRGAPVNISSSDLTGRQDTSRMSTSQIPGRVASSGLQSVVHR
Sequence of Tyrosine-protein kinase Lck (P06239 whole entry): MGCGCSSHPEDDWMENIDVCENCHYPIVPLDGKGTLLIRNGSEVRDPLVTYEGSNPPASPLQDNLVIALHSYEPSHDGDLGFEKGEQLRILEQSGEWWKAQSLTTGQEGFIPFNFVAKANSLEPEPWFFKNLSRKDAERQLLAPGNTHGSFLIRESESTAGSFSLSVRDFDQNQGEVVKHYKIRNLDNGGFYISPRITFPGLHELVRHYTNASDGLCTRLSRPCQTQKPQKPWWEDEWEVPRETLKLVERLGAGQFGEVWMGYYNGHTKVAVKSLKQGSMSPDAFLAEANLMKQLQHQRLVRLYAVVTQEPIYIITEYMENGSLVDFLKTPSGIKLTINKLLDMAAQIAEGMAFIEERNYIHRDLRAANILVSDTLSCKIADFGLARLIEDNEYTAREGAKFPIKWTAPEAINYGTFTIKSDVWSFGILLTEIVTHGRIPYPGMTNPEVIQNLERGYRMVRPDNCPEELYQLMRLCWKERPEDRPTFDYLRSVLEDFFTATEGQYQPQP

As to `O=C1c2oc(-c3ccc(Cl)cc3)cc2Cc2cc(N3CCNCC3)ccc2N1Cc1ccccc1-c1cncnc1`, the fraction unbound in data set [1] was 0.016. For the same molecule, the Papp in data set [2] is less than 0.1 ×10⁻⁶ cm/s. This molecule gave an IC50 in the data set on THP-1 of 1.49 µM.
For `Clc1ccc(-c2ccc(-c3nccn3-c3ccc(N4CCNCC4)cc3)o2)cc1`, the half-maximal inhibitory concentration (IC50) was more than 30 µM in data set [3]; 0.0255 µM in data set [4]; more than 30 µM in data set [5]; more than 30 µM in data set [6]; more than 30 µM in data set [7]; more than 30 µM in data set [8]. Further, the IC50 in data set [9], in data set [10], in data set [11], in [13], in data set [14] and in data set [15] was more than 30 µM throughout. Moreover, the IC50 is more than 30 µM in data set [17]; more than 30 µM at Ephrin type-B receptor 4; 0.8 µM with THP-1; more than 30 µM in data set [18]; more than 30 µM in data set [19]; more than 30 µM in data set [20]. Besides, the 50% inhibitory concentration (IC50) in data set [21] was more than 30 µM; in data set [22], more than 30 µM; in [23], more than 30 µM; in data set [24], more than 30 µM; in [25], more than 20 µM; in data set [26], 2.14 µM. For the same molecule, the figures for the 50% inhibitory concentration (IC50) in [27], in data set [28] and in [29] were more than 30 µM, more than 15 µM and more than 30 µM, respectively. Moreover, in [1], the fraction unbound is 0.028. The same molecule registered an AUC(0-t) at 6 h in [12] of 13.3 µM·h. The inhibition result in data set [16] is “Active”. The Papp in data set [2] worked out at 5 ×10⁻⁶ cm/s.

A word on the IC50: it is the concentration that inhibits the measured activity by half. One may read the AUC(0-t) as the area under the concentration-time curve up to a stated or last time point.
